Source: ChEMBL document CHEMBL1649097, “Kinase inhibition by deoxy analogues of the resorcylic lactone L-783277” (ACS Med Chem Lett, 2011)

Assays:
Plasma [1] = experiment: Metabolic stability in mouse plasma assessed as compound conversion to metabolite C7'-C8' E isomer; assay type: ADME, cell-free
Blood = experiment: Metabolic stability in mouse blood assessed as compound conversion to metabolite C7'-C8' E isomer; assay type: ADME, tissue-based
Plasma [2] = experiment: Metabolic stability in human plasma assessed as compound conversion to metabolite C7'-C8' E isomer at 55 uM after 20 mins at 37 degC; assay type: ADME, cell-free
[3] = target: ALK tyrosine kinase receptor (Homo sapiens, UniProt Q9UM73); experiment: Inhibition of ALK by TR-FRET based LanthaScreen assay
Sequence of ALK tyrosine kinase receptor (Q9UM73 whole entry): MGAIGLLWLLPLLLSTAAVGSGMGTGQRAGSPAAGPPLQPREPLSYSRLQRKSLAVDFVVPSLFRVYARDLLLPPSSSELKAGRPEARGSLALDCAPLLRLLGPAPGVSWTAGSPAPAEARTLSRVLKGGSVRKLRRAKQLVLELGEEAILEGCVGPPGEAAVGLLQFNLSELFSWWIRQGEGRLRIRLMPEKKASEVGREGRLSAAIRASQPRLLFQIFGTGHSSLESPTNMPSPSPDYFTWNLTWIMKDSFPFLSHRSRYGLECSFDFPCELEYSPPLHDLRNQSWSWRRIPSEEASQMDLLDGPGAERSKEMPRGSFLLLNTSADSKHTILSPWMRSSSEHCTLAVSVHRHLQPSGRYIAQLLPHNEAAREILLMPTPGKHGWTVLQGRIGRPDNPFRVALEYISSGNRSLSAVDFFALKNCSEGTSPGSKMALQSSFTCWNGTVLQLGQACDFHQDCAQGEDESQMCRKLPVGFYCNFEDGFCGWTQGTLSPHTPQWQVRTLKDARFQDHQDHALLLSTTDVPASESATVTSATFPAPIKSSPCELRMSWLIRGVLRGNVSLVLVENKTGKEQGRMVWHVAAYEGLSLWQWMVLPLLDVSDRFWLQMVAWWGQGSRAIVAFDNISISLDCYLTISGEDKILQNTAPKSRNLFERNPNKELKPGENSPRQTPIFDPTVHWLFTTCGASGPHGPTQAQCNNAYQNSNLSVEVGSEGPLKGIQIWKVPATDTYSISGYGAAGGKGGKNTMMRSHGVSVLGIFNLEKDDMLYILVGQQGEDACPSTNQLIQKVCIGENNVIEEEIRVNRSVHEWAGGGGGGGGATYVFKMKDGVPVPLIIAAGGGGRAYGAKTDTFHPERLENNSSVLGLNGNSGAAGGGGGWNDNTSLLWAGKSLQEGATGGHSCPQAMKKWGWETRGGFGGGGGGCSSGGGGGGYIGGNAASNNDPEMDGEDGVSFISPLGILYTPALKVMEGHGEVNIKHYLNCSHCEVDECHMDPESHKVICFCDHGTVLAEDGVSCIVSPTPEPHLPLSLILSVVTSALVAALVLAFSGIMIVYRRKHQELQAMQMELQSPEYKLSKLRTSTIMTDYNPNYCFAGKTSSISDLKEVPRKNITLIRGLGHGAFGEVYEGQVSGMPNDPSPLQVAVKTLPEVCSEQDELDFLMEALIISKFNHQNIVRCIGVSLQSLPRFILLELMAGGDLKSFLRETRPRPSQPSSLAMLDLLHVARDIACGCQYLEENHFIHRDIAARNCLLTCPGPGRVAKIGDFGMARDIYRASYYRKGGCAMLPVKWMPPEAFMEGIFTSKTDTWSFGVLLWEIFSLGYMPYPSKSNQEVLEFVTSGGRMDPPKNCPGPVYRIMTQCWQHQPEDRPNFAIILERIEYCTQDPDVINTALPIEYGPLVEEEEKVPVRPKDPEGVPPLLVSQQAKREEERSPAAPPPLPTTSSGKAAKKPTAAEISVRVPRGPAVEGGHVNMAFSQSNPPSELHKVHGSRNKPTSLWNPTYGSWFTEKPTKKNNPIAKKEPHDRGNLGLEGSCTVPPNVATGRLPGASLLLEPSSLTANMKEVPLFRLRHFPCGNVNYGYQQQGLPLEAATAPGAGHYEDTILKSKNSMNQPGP
Method in brief: (§1)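 TR-FRET LanthaScreen kinase assay with phosphorylation of a substrate; FGFR3 used as the K651E mutant. IC50 derived from two independent experiments; for some compounds, ALK and cKIT values are averages ± SDs of three independent experiments.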

[4] = target: Mitogen-activated protein kinase 1 (Homo sapiens, UniProt P28482); experiment: Inhibition of ERK2 by Caliper mobility shift assay
Sequence of Mitogen-activated protein kinase 1 (P28482 whole entry): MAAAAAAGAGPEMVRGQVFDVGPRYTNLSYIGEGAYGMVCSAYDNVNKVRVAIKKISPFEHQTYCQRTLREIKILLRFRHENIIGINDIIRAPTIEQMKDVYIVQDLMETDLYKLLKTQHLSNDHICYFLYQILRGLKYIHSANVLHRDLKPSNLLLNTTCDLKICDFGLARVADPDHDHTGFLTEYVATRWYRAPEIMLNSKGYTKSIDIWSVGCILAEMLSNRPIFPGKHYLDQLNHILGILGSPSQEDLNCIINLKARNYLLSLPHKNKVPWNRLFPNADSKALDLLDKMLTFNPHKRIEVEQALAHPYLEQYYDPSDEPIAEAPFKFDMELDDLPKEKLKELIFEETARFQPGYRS
Method in brief: (§2)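 Caliper mobility shift kinase assay with phosphorylation of a substrate; IC50 derived from two independent experiments.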

Ephrin type-B receptor 4 = target: T1, Ephrin type-B receptor 4 (Homo sapiens, UniProt P54760); experiment: Inhibition of EPHB4 by TR-FRET based LanthaScreen assay
T1 sequence (P54760 whole entry): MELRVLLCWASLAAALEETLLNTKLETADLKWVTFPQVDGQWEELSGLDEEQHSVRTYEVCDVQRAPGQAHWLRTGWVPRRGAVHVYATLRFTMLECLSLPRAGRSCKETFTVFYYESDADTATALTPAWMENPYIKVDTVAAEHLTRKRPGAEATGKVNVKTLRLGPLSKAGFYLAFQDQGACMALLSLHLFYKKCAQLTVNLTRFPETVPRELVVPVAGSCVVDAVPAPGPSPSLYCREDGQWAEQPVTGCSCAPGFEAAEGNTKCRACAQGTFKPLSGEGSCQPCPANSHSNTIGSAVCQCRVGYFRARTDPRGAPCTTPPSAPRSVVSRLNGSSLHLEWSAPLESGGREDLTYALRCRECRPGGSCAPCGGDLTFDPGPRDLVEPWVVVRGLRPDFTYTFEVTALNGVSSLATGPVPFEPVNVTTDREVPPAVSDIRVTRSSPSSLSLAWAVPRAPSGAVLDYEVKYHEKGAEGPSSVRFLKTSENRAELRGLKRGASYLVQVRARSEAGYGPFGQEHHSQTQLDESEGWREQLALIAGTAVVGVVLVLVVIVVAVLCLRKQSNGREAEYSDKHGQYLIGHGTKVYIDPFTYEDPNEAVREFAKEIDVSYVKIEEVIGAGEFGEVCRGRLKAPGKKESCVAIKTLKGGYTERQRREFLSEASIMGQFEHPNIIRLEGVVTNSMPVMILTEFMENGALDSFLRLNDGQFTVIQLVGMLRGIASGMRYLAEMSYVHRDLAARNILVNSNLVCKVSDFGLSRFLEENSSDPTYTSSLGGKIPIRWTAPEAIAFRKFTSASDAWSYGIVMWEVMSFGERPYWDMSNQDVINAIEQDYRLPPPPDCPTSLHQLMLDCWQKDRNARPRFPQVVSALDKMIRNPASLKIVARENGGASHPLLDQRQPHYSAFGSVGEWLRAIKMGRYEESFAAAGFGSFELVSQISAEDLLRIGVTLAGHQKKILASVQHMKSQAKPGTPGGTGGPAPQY
Method in brief: (§3)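 LanthaScreen TR-FRET kinase format, run per the group's earlier protocol. IC50 from two independent experiments; for some compounds, PDGFRα and VEGFR2 values are means ± SD of three independent runs. The FGFR3 used was the K651E mutant.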

[5] = target: Mast/stem cell growth factor receptor Kit (Homo sapiens, UniProt P10721); experiment: Inhibition of cKIT by TR-FRET based LanthaScreen assay; method in brief: as §1
[6] = target: Tyrosine-protein kinase Lck (Homo sapiens, UniProt P06239); experiment: Inhibition of LCK by TR-FRET based LanthaScreen assay
Sequence of Tyrosine-protein kinase Lck (P06239 whole entry): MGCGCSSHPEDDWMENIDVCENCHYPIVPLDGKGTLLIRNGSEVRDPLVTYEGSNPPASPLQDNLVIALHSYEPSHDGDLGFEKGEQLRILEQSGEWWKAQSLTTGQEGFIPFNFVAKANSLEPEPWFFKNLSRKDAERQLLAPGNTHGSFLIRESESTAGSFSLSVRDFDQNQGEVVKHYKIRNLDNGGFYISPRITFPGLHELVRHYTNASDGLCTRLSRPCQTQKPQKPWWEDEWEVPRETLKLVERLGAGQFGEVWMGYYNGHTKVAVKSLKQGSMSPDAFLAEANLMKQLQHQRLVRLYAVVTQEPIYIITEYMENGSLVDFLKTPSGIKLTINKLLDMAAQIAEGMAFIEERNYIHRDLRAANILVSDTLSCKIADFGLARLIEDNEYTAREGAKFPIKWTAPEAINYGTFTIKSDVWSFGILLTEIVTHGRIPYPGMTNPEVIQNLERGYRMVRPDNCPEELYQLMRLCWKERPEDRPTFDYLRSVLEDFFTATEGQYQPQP

[7] = target: MAP kinase-interacting serine/threonine-protein kinase 2 (Homo sapiens, UniProt Q9HBH9); experiment: Inhibition of MNK2 by TR-FRET based LanthaScreen assay; method in brief: as §1
[8] = target: Platelet-derived growth factor receptor alpha (Homo sapiens, UniProt P16234, V561D); experiment: Inhibition of PDGFRalpha V561D mutant by TR-FRET based LanthaScreen assay; method in brief: as §3
Sequence of Platelet-derived growth factor receptor alpha (P16234 24-1089 V561D limits assumed): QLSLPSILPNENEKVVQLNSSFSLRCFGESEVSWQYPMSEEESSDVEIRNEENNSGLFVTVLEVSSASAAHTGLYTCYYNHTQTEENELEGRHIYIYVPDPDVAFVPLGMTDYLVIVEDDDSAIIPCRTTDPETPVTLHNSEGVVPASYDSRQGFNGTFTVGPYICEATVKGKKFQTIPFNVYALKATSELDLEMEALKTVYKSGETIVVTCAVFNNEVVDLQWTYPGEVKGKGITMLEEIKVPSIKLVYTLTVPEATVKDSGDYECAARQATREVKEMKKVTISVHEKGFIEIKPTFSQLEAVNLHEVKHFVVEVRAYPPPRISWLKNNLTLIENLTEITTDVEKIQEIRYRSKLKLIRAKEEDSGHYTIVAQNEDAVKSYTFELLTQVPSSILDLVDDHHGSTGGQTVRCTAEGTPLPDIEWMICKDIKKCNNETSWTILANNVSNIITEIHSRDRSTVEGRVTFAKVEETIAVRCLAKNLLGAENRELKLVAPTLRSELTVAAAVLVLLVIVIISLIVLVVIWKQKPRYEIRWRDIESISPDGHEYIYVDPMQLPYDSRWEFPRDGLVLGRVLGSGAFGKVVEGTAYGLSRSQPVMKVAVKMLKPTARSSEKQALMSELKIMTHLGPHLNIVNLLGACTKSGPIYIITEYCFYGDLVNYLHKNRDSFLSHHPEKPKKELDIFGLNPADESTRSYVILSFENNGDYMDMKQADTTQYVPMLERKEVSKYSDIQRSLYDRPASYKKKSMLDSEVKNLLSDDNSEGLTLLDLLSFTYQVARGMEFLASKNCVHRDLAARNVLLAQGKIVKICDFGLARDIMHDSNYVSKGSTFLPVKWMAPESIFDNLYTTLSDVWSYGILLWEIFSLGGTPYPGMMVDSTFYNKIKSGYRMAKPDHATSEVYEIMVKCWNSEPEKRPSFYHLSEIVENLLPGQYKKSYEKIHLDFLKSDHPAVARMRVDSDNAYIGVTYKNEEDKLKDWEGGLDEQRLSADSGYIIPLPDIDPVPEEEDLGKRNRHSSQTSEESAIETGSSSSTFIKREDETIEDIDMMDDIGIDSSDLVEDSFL

[9] = target: Proto-oncogene tyrosine-protein kinase receptor Ret (Homo sapiens, UniProt P07949); experiment: Inhibition of RET by TR-FRET based LanthaScreen assay; method in brief: as §3
[10] = target: Non-receptor tyrosine-protein kinase TYK2 (Homo sapiens, UniProt P29597); experiment: Inhibition of TYK2 by TR-FRET based LanthaScreen assay; method in brief: as §3
Sequence of Non-receptor tyrosine-protein kinase TYK2 (P29597 whole entry): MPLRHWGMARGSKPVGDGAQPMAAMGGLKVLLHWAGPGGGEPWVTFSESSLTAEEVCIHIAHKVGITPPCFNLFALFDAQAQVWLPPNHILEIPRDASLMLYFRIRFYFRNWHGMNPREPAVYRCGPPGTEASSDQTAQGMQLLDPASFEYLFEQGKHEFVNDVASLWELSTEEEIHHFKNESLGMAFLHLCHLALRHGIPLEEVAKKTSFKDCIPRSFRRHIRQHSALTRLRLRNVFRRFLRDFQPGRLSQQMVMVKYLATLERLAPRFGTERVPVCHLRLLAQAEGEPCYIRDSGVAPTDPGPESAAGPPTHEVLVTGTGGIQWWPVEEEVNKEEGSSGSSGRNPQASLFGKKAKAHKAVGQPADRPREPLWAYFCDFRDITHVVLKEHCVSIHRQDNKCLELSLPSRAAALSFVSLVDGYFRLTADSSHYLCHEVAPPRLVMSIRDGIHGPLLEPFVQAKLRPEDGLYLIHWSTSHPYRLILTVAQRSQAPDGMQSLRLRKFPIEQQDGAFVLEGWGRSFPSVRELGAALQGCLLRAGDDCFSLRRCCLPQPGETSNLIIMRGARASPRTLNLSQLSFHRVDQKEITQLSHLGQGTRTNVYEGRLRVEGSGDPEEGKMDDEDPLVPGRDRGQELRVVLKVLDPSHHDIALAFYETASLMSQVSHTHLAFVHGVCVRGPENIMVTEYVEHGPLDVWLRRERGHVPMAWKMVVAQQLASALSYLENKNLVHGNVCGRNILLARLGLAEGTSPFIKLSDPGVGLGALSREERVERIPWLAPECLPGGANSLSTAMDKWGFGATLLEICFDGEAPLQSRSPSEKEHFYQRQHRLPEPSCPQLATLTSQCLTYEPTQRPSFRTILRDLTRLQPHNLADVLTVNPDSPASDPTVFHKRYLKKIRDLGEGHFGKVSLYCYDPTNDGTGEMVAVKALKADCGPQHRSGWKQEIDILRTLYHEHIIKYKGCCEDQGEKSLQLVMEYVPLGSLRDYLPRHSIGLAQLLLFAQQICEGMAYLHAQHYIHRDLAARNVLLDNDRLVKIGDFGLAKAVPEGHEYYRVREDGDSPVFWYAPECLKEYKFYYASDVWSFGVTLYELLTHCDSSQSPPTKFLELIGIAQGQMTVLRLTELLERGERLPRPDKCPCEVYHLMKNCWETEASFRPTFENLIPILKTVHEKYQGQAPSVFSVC

[11] = target: T2, Vascular endothelial growth factor receptor 2 (Homo sapiens, UniProt P35968); experiment: Inhibition of VEGFR2 by TR-FRET based LanthaScreen assay; method in brief: as §3
Aurora kinase A = Aurora kinase A (Homo sapiens, UniProt O14965); experiment: Inhibition of Aurora A kinase by Caliper mobility shift assay
Method in brief: (§4)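 Caliper microfluidic mobility shift readout of substrate phosphorylation, run per the group's earlier kinase protocol. IC50 taken from two independent experiments.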

[12] = target: Tyrosine-protein kinase receptor UFO (Homo sapiens, UniProt P30530); experiment: Inhibition of Axl by TR-FRET based LanthaScreen assay; method in brief: as §3
[13] = target: Cyclin-dependent kinase 2 (Homo sapiens, UniProt P24941); experiment: Inhibition of CDK2A by Caliper mobility shift assay; method in brief: as §4
[14] = Inhibition of CDK4D1 by Caliper mobility shift assay; method in brief: as §2
[15] = target: Tyrosine-protein kinase ZAP-70 (Homo sapiens, UniProt P43403); experiment: Inhibition of ZAP70 by TR-FRET based LanthaScreen assay; method in brief: as §3
[16] = Inhibition of COT1 by Caliper mobility shift assay; method in brief: as §2
Ephrin type-A receptor 4 = Ephrin type-A receptor 4 (Homo sapiens, UniProt P54764); experiment: Inhibition of EPHA4 by TR-FRET based LanthaScreen assay; method in brief: as §3
[17] = target: Fibroblast growth factor receptor 3 (Homo sapiens, UniProt P22607); experiment: Inhibition of FGFR3 by TR-FRET based LanthaScreen assay; method in brief: as §3
[18] = target: Glycogen synthase kinase-3 beta (Homo sapiens, UniProt P49841); experiment: Inhibition of GSK3-beta by TR-FRET based LanthaScreen assay; method in brief: as §3
[19] = target: Receptor tyrosine-protein kinase erbB-2 (Homo sapiens, UniProt P04626); experiment: Inhibition of HER2 by TR-FRET based LanthaScreen assay; method in brief: as §3
[20] = target: Hepatocyte growth factor receptor (Homo sapiens, UniProt P08581); experiment: Inhibition of HGFR by TR-FRET based LanthaScreen assay; method in brief: as §3
[21] = target: Insulin-like growth factor 1 receptor (Homo sapiens, UniProt P08069); experiment: Inhibition of IGF1R by TR-FRET based LanthaScreen assay; method in brief: as §3
Insulin receptor = Insulin receptor (Homo sapiens, UniProt P06213); experiment: Inhibition of INSR by TR-FRET based LanthaScreen assay; method in brief: as §3
[22] = target: Tyrosine-protein kinase JAK1 (Homo sapiens, UniProt P23458); experiment: Inhibition of JAK1 by TR-FRET based LanthaScreen assay
[23] = target: Tyrosine-protein kinase JAK2 (Homo sapiens, UniProt O60674); experiment: Inhibition of JAK2 by TR-FRET based LanthaScreen assay
[24] = target: Tyrosine-protein kinase JAK3 (Homo sapiens, UniProt P52333); experiment: Inhibition of JAK3 by Caliper mobility shift assay; method in brief: as §4
[25] = Inhibition of PKAtau by TR-FRET based LanthaScreen assay; method in brief: as §1
[26] = target: Serine/threonine-protein kinase N1 (Homo sapiens, UniProt Q16512); experiment: Inhibition of PKN1 by Caliper mobility shift assay; method in brief: as §4
[27] = target: Serine/threonine-protein kinase N2 (Homo sapiens, UniProt Q16513); experiment: Inhibition of PKN2 by Caliper mobility shift assay; method in brief: as §4
[28] = target: Rho-associated protein kinase 2 (Homo sapiens, UniProt O75116); experiment: Inhibition of ROCK2 by Caliper mobility shift assay; method in brief: as §4
[29] = target: Tyrosine-protein kinase ABL1 (Homo sapiens, UniProt P00519, T315I); experiment: Inhibition of cABL T315I mutant by Caliper mobility shift assay; method in brief: as §4
[30] = target: Mitogen-activated protein kinase 14 (Homo sapiens, UniProt Q16539); experiment: Inhibition of p38alpha by Caliper mobility shift assay; method in brief: as §4
Sequence of Mitogen-activated protein kinase 14 (Q16539 whole entry): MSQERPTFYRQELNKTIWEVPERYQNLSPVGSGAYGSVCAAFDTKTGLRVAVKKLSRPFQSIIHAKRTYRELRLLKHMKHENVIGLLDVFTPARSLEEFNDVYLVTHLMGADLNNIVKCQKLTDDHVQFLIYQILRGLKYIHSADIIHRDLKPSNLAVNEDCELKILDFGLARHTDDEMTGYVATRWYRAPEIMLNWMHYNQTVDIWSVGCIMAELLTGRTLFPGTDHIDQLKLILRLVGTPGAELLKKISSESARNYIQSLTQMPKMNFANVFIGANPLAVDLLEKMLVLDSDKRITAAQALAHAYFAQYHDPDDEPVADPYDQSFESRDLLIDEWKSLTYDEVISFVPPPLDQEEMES

[31] = target: cAMP-dependent protein kinase catalytic subunit alpha (Homo sapiens, UniProt P17612); experiment: Inhibition of PKAalpha by TR-FRET LanthaScreen assay
[32] = target: Dual specificity mitogen-activated protein kinase kinase 2 (Homo sapiens, UniProt P36507); experiment: Inhibition of MEK2 by TR-FRET based LanthaScreen assay; method in brief: as §3
[33] = target: MAP kinase-activated protein kinase 5 (Homo sapiens, UniProt Q8IW41); experiment: Inhibition of MK5 by TR-FRET based LanthaScreen assay; method in brief: as §3
[34] = target: Tyrosine-protein kinase BTK (Homo sapiens, UniProt Q06187); experiment: Inhibition of BTK by TR-FRET based LanthaScreen assay
[35] = target: T2, Vascular endothelial growth factor receptor 2; experiment: Inhibition of VEGFR2 autophosphorylation by cell based assay
[36] = Chemical stability in HEPES buffer assessed as compound isomerization at pH 7.0 to 7.5 for 24 hrs at 37 degC; assay type: physicochemical; conditions: read-out: Activity
Method in brief: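 Compound incubated in HEPES buffer at pH 7.0−7.5 for 24 h at 37 °C; read-out is the percentage isomerization to the C7′-C8′ E isomer.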

COc1cc(O)c2c(c1)/C=C/C[C@H](O)[C@H](O)C(=O)/C=C\C[C@H](C)OC2=O
t1/2 (Plasma [1]): 20 min
t1/2 (Blood): 20 min
Stability (Plasma [2]): 50%

COc1cc(O)c2c(c1)CCC[C@H](O)CC(=O)/C=C\C[C@H](C)OC2=O
IC50 [3]: 0.763 µM
IC50 [4]: 6.4 µM
IC50 (Ephrin type-B receptor 4): 7.4 µM
IC50 [5]: 0.673 µM
IC50 [6]: 4.7 µM
IC50 [7]: 0.15 µM
IC50 [8]: 0.00723 µM
IC50 [9]: 7.2 µM
IC50 [10]: 4.4 µM
IC50 [11]: 0.0058 µM
IC50 (Aurora kinase A): > 10 µM
IC50 [12]: > 10 µM
IC50 [13]: > 10 µM
IC50 [14]: > 10 µM
IC50 [15]: > 10 µM
IC50 [16]: > 10 µM
IC50 (Ephrin type-A receptor 4): > 10 µM
IC50 [17]: > 10 µM
IC50 [18]: > 10 µM
IC50 [19]: > 10 µM
IC50 [20]: > 10 µM
IC50 [21]: > 10 µM
IC50 (Insulin receptor): > 10 µM
IC50 [22]: > 10 µM
IC50 [23]: > 10 µM
IC50 [24]: > 10 µM
IC50 [25]: > 10 µM
IC50 [26]: > 10 µM
IC50 [27]: > 10 µM
IC50 [28]: > 10 µM
IC50 [29]: > 10 µM
IC50 [30]: > 10 µM
IC50 [31]: > 10 µM

COc1cc(O)c2c(c1)CCC[C@H](O)CC(=O)/C=C/C[C@H](C)OC2=O
IC50 [3]: > 10 µM
IC50 [4]: > 10 µM
IC50 (Ephrin type-B receptor 4): > 10 µM
IC50 [5]: 7.6 µM
IC50 [6]: > 10 µM
IC50 [8]: 0.18 µM
IC50 [9]: > 10 µM
IC50 [10]: > 10 µM
IC50 [11]: 0.19 µM

COc1cc(O)c2c(c1)CCCCCC(=O)/C=C\C[C@H](C)OC2=O
IC50 [3]: 3.5 µM
IC50 [4]: > 10 µM
IC50 (Ephrin type-B receptor 4): > 10 µM
IC50 [5]: > 10 µM
IC50 [6]: > 10 µM
IC50 [32]: 6.84 µM
IC50 [33]: > 10 µM
IC50 [7]: > 10 µM
IC50 [8]: 0.095 µM
IC50 [9]: > 10 µM
IC50 [10]: > 10 µM
IC50 [11]: 0.17 µM

COc1cc(O)c2c(c1)CCC[C@H](O)[C@H](O)C(=O)/C=C\C[C@H](C)OC2=O
IC50 [3]: 0.763 µM
IC50 [4]: 0.95 µM
IC50 (Ephrin type-B receptor 4): > 10 µM
IC50 [5]: 0.303 µM
IC50 [6]: 6.2 µM
IC50 [32]: 0.015 µM
IC50 [33]: 0.64 µM
IC50 [8]: 0.00238 µM
IC50 [9]: > 10 µM
IC50 [10]: 4.1 µM
IC50 [11]: 0.002 µM
IC50 (Aurora kinase A): > 10 µM
IC50 [12]: > 10 µM
IC50 [34]: > 10 µM
IC50 [13]: > 10 µM
IC50 [14]: > 10 µM
IC50 [15]: > 10 µM
IC50 [16]: > 10 µM
IC50 (Ephrin type-A receptor 4): > 10 µM
IC50 [17]: > 10 µM
IC50 [18]: > 10 µM
IC50 [19]: > 10 µM
IC50 [20]: > 10 µM
IC50 [21]: > 10 µM
IC50 (Insulin receptor): > 10 µM
IC50 [22]: > 10 µM
IC50 [23]: > 10 µM
IC50 [24]: > 10 µM
IC50 [25]: > 10 µM
IC50 [26]: > 10 µM
IC50 [27]: > 10 µM
IC50 [28]: > 10 µM
IC50 [29]: > 10 µM
IC50 [30]: > 10 µM
IC50 [35]: 0.057 µM
degraded at 24 h [36]: < 1%
IC50 [31]: > 10 µM
